Shown are actives, neighbours in structure and some others; about 1.7% of the full set was active somewhere.
HIV Rev-RRE inh – disrupts HIV-1 Rev binding to RRE RNA | Rev peptide-RRE RNA binding, FRET | inhibition, % at 8 µM | 97,000 compounds, 0.79% hits | AID 704;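 active means inhibition above the screen-wide mean plus 3 SD, cut at about 35% in these data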;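 further: 0% = median DMSO wells and 100% = median Neomycin B control wells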
Target sequence (P05866 whole entry, looked up): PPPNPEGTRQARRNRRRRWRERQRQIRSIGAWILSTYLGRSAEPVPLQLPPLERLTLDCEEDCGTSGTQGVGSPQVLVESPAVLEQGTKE
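Assay system: labelled RRE RNA duplex and labelled Rev peptide / Medium: HEPES pH 7.5 salt buffer with EDTA / Reagent: labelled Rev peptide / Schedule: 5 + 15 min at 25 °C / Signal: FRET, excitation 480 nm, emission 540 nm donor and 671 nm acceptor / Benchmarks: DMSO and neomycin B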
EphB4 ephrin blk – antagonists of human EphB4-ephrin-B2 interaction; 97,000 compounds, 0.15% hits; EphB4 LBD / TNYL-RAW-Alexa532 peptide, fluorescence polarization; inhibition, % at 7 µM; AID 720; P54760;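 active means inhibition above the screen-wide mean inhibition plus 3 SD, cut at about 15% in these data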;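 further: 0% = DMSO wells and 100% = excess unlabeled TNYL-RAW peptide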
GALR2 agonist – agonists of human galanin receptor 2 (GALR2) | 140,000 compounds, 0.48% hits | activation, % (test concentration not listed) | GALR2-expressing cells, agonist activation read-out; in the data active means activation above about 5%, passing the limit was not always enough;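 further: 0% = vehicle buffer wells and 100% = reference agonist at full effect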
Target sequence (O43603 whole entry, looked up): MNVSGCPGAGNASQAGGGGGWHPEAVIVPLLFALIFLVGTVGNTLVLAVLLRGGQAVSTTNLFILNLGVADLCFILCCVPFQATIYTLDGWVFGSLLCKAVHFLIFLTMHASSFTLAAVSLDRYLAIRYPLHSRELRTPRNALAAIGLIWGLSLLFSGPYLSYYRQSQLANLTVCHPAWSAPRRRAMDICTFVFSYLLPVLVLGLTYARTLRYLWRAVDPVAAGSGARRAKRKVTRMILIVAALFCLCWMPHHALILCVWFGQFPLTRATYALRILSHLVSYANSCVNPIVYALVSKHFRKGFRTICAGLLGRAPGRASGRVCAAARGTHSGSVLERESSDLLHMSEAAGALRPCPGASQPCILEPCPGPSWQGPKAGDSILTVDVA
S1P2 blocker – blocks the human S1P2 receptor; O95136; cell-based S1P2 antagonist assay, inhibition at 5 uM; inhibition, % at 5 µM; 97,000 compounds, 0.21% hits; in the data active means inhibition above about 45%;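 further: CRE beta-lactamase reporter cells expressing human S1P2 stimulated with S1P; 0% = agonist at EC80 alone and 100% = agonist plus reference antagonist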
S1P2 agonist – activates the human S1P2 receptor | O95136 | S1P2-expressing cell line, agonist reporter read-out | activation, % at 4.5 µM | 97,000 compounds, 0.46% hits | AID 729; in the data active means activation above about 16%;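 further: 0% = vehicle low control and 100% = maximal reference agonist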
GALR2 antag – GALR2 (human) receptor antagonism | inhibition, % at 4 µM | GALR2-expressing cells, antagonist mode | 140,000 compounds, 0.39% hits; in the data active means inhibition above about 27%;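 further: cells stimulated with galanin 1-16 at roughly its EC80; 0% = agonist challenge control and 100% = basal control without agonist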
Numbers without * were called inactive; . = no result shown; [ ] = dose if it differs, or a comment.

SMILES	HIV Rev-RRE inh	EphB4 ephrin blk	GALR2 agonist	S1P2 blocker	S1P2 agonist	GALR2 antag
COc1cccc(C2C(C(=O)Nc3ccccc3)=C(C)N=c3s/c(=C/c4ccc(OCC(=O)O)cc4)c(=O)n32)c1 (stereo not drawn)	.	.	1.0	.	.	13.2
CSc1nnc(C)c(/C=C/Nc2ccc(C)cc2)n1	109.5*[fluorescence artefact?]	5.9	-1.5	20.4	-4.1	17.9
O=C(NN1CCOCC1)c1cc(-c2ccc(Cl)c(Cl)c2)nc2ccccc12	.	.	-0.9	.	.	-4.1
COc1ccccc1C1CC(c2c(-c3ccccc3)c3cc(Cl)ccc3[nH]c2=O)=NN1S(C)(=O)=O (stereo not drawn)	6.4	16.6*	2.1	21.5	-3.6	1.1
O=C1c2cnc3nc(SCc4ccc(Cl)cc4)nn3c2CC2c3ccccc3CCN12 (stereo not drawn)	-0.4	1.3	3.6	-18.2	21.5*	8.5
N#CC(c1nc2ccccc2nc1N1CCCC1)S(=O)(=O)c1ccccc1 (stereo not drawn)	81.9*[fluorescence artefact?]	8.8	-1.7	11.5	-2.7	3.1
CCOC(=O)c1sc(/N=C/c2c(C)[nH]n(-c3ccccc3)c2=O)c(C#N)c1C	69.6*	2.7	-3.7	-20.1	-2.9	9.8
Cn1cc(/C=C(\C#N)C(=O)Nc2ncc(Cc3cccc(Cl)c3)s2)c2ccccc21	.	.	-0.2	.	.	0.7
COc1cc2cc(CN(Cc3nnnn3Cc3ccccc3)CC3CCCO3)c(=O)[nH]c2cc1OC (stereo not drawn)	21.4	-10.0	-0.7	10.3	-3.6	-1.2
CC(NC(=S)Nc1ccccc1Cl)C(c1cccs1)N1CCCC1 (stereo not drawn)	.	.	-0.8	.	.	2.0
Clc1ccc(C2C3=C(Nc4ncnn42)c2ccccc2CC3)cc1 (stereo not drawn)	0.8	3.8	-3.4	5.9	-9.8	-0.2
CCOC(=O)CS(=O)(=O)c1nc(-c2ccccc2)cc(C(F)(F)F)n1	6.4	-2.1	7.2	-8.5	-2.9	59.1*
N#CC1=C(N)OC2=C(CC/C2=C\c2ccccc2)C1c1ccccc1 (stereo not drawn)	135.6*[fluorescence artefact?]	-12.0	3.6	-0.2	3.5	3.8
COCC(=O)Nc1nc2n(n1)C(c1ccc(Cl)cc1)CC(c1ccc(OC)cc1)N2 (stereo not drawn)	36.1*	-1.2	-0.7	6.5	-7.8	-2.6
O=S1(=O)C=C(Sc2nc3cc(Cl)ccc3o2)c2ccccc21	6.9	-3.1	-1.0	94.0*	-10.6	9.9
CCN(CC)c1ccc2cc(C(N)=O)c(=O)oc2c1	41.3*	2.6	1.2	-7.4	20.5*	-5.5
COc1cccc(-c2cn3nc(C)c(C)nc3n2)c1	39.7*	0.4	0.2	1.5	2.0	-15.9
O=C(/C=C/c1cccc([N+](=O)[O-])c1)NCCN1CCOCC1	4.4	17.0*	-0.8	8.7	-7.8	-10.0
N#C/C(=C/c1ccc(N2CCOCC2)o1)c1nc2ccccc2[nH]1	135.8*[fluorescence artefact?]	-5.8	-1.2	-14.9	-7.4	12.2
COCCCNC(=O)c1c(N)n(-c2cccc(S(N)(=O)=O)c2)c2nc3ccccc3nc12	1.4	-4.5	3.2	-14.8	11.4	-0.1
COc1cc2c(cc1OC)C1=C(C#N)CC/C(=N\S(=O)(=O)c3cccc(Cl)c3)N1CC2	0.6	-0.8	0.2	-41.1	48.7*	5.4
CCOc1cc(C=O)ccc1OS(=O)(=O)c1ccc(NC(C)=O)cc1	.	.	-1.0	.	.	-0.2
CCN1C(c2ccc(F)cc2)=CS/C1=C(\C#N)c1nnc2n1-c1ccccc1SC2	-2.5	-4.4	0.1	0.5	2.5	5.3
Fc1ccc2[nH]c3c(N4CCN(c5ccccc5)CC4)ncnc3c2c1	.	.	0.2	.	.	22.8
CCCCC(CC)C(=O)NCCCN1CCN(CCCNC(=O)C(CC)CCCC)CC1 (stereo not drawn)	.	.	-0.9	.	.	2.2
SMILES	HIV Rev-RRE inh	EphB4 ephrin blk	GALR2 agonist	S1P2 blocker	S1P2 agonist	GALR2 antag
Cc1ccc(S(=O)(=O)N(C)CC(=O)Nc2ccncc2)cc1	1.2	3.8	-0.1	17.2	-2.6	-5.0
CN(C)c1ccc(/C=C2\C(=O)N(c3ccc([N+](=O)[O-])cc3)N=C2N2CCOCC2)cc1	5.1	4.7	-2.2	15.1	-5.2	3.4
CN1CCN(NC(=O)C2CC2)CC1	.	.	-0.7	.	.	1.6
CCOc1ccc(N=C2NC(=O)S/C2=C\c2ccc(N(C)C)cc2)cc1	118.2*[fluorescence artefact?]	-13.4	-4.1	13.7	-7.1	18.5
Cc1ccc(S(=O)(=O)c2cc3c(=O)n4ccccc4nc3n(CC3CCCO3)c2=N)cc1 (stereo not drawn)	10.7	-0.1	-3.2	-37.9	-1.3	6.6
COc1ccc(Cl)cc1CN1CCN(c2nc(C)cc(C)c2C#N)CC1	39.7*	-0.8	0.0	1.5	-0.2	-10.7
O=C(N/N=C/c1ccc(-c2ccccc2[N+](=O)[O-])o1)c1cncc(Br)c1	.	.	-1.1	.	.	20.1
CS(=O)c1nc(-c2ccc(Br)cc2)cc(-c2ccccc2)c1C#N (stereo not drawn)	.	.	6.2*	.	.	57.3*
COc1ccc2c(C)cc(SCC(=O)N3CCOCC3)nc2c1	60.3*	-5.6	-2.2	8.2	-7.1	12.3
CSc1ccc(C2C(C#N)=C(N)Oc3c2ccc(=O)c2c(C)oc(C)c32)cc1 (stereo not drawn)	42.8*	-10.3	-1.1	-3.4	-5.7	11.2
COc1cc2cc(C(c3nnnn3C3CCCC3)N3CCCCC3)c(=O)[nH]c2cc1OC (stereo not drawn)	9.7	4.3	-1.3	-0.8	-7.2	5.6
Cc1nnc(NC(=O)CSc2nccn2C)s1	7.6	70.7*	0.2	-10.1	-4.2	1.8
COc1ccc2cc(C(c3nnnn3C3CCCC3)N3CCCCCC3)c3nnnn3c2c1 (stereo not drawn)	5.3	5.0	-2.2	6.2	-6.0	8.0
COC(=O)C1=C(CSc2nc3c(cc2C#N)CN(C)CC3)OC(N)=C(C#N)C1c1ccccc1F (stereo not drawn)	53.6*	-3.6	-0.8	4.0	-4.0	-2.0
COc1ccc(C2Nc3ccccc3C(=O)N2c2ccc(F)cc2)cc1CSc1ccccn1 (stereo not drawn)	.	.	6.4*	.	.	0.2
N#Cc1cc2c(nc1SCC(=O)N1CCCCC1)CCCC2	8.0	12.7	0.8	16.6	31.5*	-0.3
O=C(COc1ccccc1-c1ccccc1)N/N=C/c1ccc2ccccc2c1	.	.	6.8*	.	.	12.3
O=C(CSc1n[nH]c(-c2ccccc2)n1)Nc1ncc(Br)cc1Br	9.7	2.5	-1.6	13.1	-4.6	1.9
C=CCN1C=CC(=C/C=C(/C#N)C(=O)OCC)C=C1	138.1*[fluorescence artefact?]	0.5	0.6	16.2	-1.3	-8.8
COc1ccccc1C1C(C(C)=O)=C(C)N=c2s/c(=C\c3cc(OC)c(OC)c(OC)c3)c(=O)n21 (stereo not drawn)	-0.5	-4.7	4.3	-39.0	16.7*	1.8
CCOc1ccccc1C1C2CCCCC2(O)CCN1C(=O)c1cccs1 (stereo not drawn)	.	.	0.0	.	.	-20.2
CC1CN(C2CCN(S(=O)(=O)c3ccccc3)CC2)CC(C)O1 (stereo not drawn)	3.7	1.0	-0.6	-17.6	0.6	-6.0
Cn1nnnc1P(=O)(c1ccccc1)c1ccccc1	4.9	8.0	0.3	-8.3	-1.1	-4.3
OCCCNC(=S)Nc1ccc2nc(-c3ccccn3)c(-c3ccccn3)nc2c1	36.1*	2.5	-2.9	6.5	-4.6	3.0
CCOC(=O)C1=C(C)NC(SCC(=O)Nc2nc(C)cs2)=C(C#N)C1c1cccs1 (stereo not drawn)	8.0	1.4	21.8*	-21.0	19.8*	-8.8
COC(=O)C(NS(C)(=O)=O)(c1c(C)[nH]c2ccccc12)C(F)(F)F (stereo not drawn)	6.5	-0.1	-1.8	0.1	-4.5	4.0

Screening data deposited in PubChem by The Scripps Research Institute Molecular Screening Center.
